Reference: ChEMBL document CHEMBL1141591, “Lipophilic modifications to dinucleoside polyphosphates and nucleotides that confer antagonist properties at the platelet P2Y12 receptor” (J Med Chem, 2008)
Activity calls are given as the source filed them. No cut-off for these calls is given here.

What was measured:
[1] = target: P2Y purinoceptor 6 (Homo sapiens, UniProt Q15077); assay: Agonist activity at P2Y6 receptor expressed in human 1321 cells at 100 uM by calcium mobilization assay; assay type: functional, cell-based
In short: (§1)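 1321N1 human astrocytoma cells expressing the recombinant receptor were loaded with Fluo-3 AM (2.5 µM final) for 60 min at 25 °C. Assay buffer: KCl 10, NaCl 118, CaCl2 2.5, MgCl2 1, HEPES 20, glucose 10 mM, pH 7.4. Cells were washed and then stimulated with compound. Intracellular calcium was read as the change in fluorescence (FLIPR). Values are EC50 in µM. SR means 5–20% of maximal response at the top concentration, usually 100 µM. NR means no response.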

[2] = target: P2Y purinoceptor 1 (Homo sapiens, UniProt P47900); assay: Agonist activity at human recombinant P2Y1 receptor expressed in human 1321 cells at 100 uM by calcium mobilization assay; assay type: functional, cell-based; in short: as §1
[3] = target: P2Y purinoceptor 12 (Homo sapiens) (UniProt Q9H244); assay: Antagonist activity at P2Y12 receptor assessed as inhibition of ADP-induced human platelet aggregation by washed platelet assay at 100 uM; assay type: functional
In short: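 Blood from healthy volunteers was anticoagulated with ACD and spun at 180g for 15 min to give PRP. Platelets were washed three times in HEPES-buffered saline, pH 7.4, with 0.2% BSA and 5 µM PGI2, then resuspended with 0.25 U/mL apyrase. The suspension held 1 mg/mL fibrinogen at 37 °C, stirred at 1000 rpm. Compound (usually 1 nM–100 µM) was added for 2 min, then ADP at EC90 (usually 1–10 µM). Optical aggregation was recorded for 8 min. IC50 came from a four-parameter logistic fit.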

[4] = target: T1, P2Y purinoceptor 2 (Homo sapiens, UniProt P41231); assay: Agonist activity at P2Y2 receptor expressed in human 1321 cells at 100 uM by calcium mobilization assay; assay type: functional, cell-based; in short: as §1
[5] = target: T1, P2Y purinoceptor 2; assay: Agonist activity at P2Y2 receptor expressed in human 1321 cells by calcium mobilization assay; assay type: functional, cell-based

P2Y purinoceptor 6, sequence (Q15077 whole entry): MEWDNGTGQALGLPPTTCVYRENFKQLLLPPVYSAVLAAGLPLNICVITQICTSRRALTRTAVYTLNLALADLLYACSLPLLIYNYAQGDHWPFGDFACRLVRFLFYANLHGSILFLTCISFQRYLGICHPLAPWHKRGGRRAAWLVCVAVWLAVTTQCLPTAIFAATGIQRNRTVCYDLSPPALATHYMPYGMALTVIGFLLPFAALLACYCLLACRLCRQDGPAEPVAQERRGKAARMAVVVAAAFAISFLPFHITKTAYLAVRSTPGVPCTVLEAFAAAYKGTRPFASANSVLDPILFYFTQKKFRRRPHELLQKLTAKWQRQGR
P2Y purinoceptor 1, sequence (P47900 whole entry): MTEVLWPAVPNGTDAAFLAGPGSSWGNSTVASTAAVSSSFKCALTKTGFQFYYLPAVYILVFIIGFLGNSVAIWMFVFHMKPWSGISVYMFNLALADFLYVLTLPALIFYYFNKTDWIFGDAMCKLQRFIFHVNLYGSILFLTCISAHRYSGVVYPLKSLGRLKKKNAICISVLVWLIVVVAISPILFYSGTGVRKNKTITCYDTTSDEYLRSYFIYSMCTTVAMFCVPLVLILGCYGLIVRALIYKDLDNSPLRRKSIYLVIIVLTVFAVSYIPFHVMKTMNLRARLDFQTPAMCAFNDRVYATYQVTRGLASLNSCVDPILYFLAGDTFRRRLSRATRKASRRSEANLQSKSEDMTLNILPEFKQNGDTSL
T1 sequence (P41231 whole entry): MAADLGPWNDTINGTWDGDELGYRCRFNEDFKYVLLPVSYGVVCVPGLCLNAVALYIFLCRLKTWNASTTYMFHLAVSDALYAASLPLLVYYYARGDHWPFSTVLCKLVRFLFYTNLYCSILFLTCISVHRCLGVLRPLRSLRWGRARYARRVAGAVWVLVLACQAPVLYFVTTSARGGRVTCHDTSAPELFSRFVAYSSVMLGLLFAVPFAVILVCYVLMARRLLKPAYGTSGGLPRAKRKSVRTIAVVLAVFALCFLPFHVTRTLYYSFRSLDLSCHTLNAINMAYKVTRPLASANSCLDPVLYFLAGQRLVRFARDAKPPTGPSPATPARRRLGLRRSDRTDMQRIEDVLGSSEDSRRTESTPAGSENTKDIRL
P2Y purinoceptor 12 (Homo sapiens), sequence (Q9H244 whole entry): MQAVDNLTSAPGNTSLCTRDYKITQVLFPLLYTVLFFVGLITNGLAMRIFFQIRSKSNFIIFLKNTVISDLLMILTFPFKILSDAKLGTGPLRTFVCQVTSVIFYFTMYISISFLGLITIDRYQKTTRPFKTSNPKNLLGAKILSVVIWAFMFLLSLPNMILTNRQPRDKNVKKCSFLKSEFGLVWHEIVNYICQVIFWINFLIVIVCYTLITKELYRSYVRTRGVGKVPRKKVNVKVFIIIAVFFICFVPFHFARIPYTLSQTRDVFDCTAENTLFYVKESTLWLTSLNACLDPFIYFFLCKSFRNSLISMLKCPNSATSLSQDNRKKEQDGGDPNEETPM

| SMILES | Activity [1] | Activity [2] | inhibition [3] [%] | Activity [4] | EC50 [5] [µM] | Activity [3] |
| --- | --- | --- | --- | --- | --- | --- |
| CCCC1O[C@@H]2[C@@H](O1)[C@@H](COP(=O)(O)OP(=O)(O)OP(=O)(O)OP(=O)(O)OC[C@@H]1O[C@H](n3ccc(=O)[nH]c3=O)[C@H]3OC(CCC)O[C@H]31)O[C@H]2n1ccc(=O)[nH]c1=O (some centres undefined) | > 5% | inactive | 60 | > 5% |  |  |
| O=c1ccn([C@@H]2O[C@H](COP(=O)(O)OP(=O)(O)OP(=O)(O)OP(=O)(O)OC[C@@H]3O[C@H](n4ccc(=O)[nH]c4=O)[C@H]4OC(c5ccccc5)O[C@H]43)[C@H]3OC(c4ccccc4)O[C@H]32)c(=O)[nH]1 (some centres undefined) | inactive | inactive |  |  | 3.07 |  |
| Nc1ccn([C@@H]2O[C@H](COP(=O)(O)OP(=O)(O)OP(=O)(O)OP(=O)(O)OC[C@@H]3O[C@H](n4ccc(=O)[nH]c4=O)[C@H]4OC(Cc5ccccc5)O[C@H]43)[C@@H](O)[C@H]2O)c(=O)n1 (some centres undefined) | inactive | inactive | 46 | inactive |  |  |
| Nc1ccn([C@@H]2O[C@H](COP(=O)(O)OP(=O)(O)OP(=O)(O)OP(=O)(O)OC[C@@H]3O[C@H](n4ccc(=O)[nH]c4=O)[C@H]4OC(Cc5ccccc5)O[C@H]43)[C@H]3OC(Cc4ccccc4)O[C@H]32)c(=O)n1 (some centres undefined) | inactive | inactive |  | inactive |  |  |
| Nc1ncnc2c1ncn2[C@@H]1O[C@H](COP(=O)(O)OP(=O)(O)OP(=O)(O)OP(=O)(O)OC[C@@H]2O[C@H](n3cnc4c(N)ncnc43)[C@@H](O)[C@H]2O)[C@H]2OC(Cc3ccccc3)O[C@H]21 (some centres undefined) | inactive | inactive |  |  | 0.052 |  |
| O=C(Nc1ccc(F)cc1)Nc1ccn([C@@H]2O[C@H](COP(=O)(O)OP(=O)(O)OP(=O)(O)OP(=O)(O)OC[C@@H]3O[C@H](n4ccc(=O)[nH]c4=O)[C@@H](O)[C@H]3O)[C@H]3O[C@@H](Cc4ccccc4)O[C@H]32)c(=O)n1 |  | inactive |  | > 5% |  |  |
| CNc1ccccc1C(=O)O[C@H]1[C@@H](O)[C@H](COP(=O)(O)OP(=O)(O)OP(=O)(O)OP(=O)(O)OC[C@H]2O[C@@H](n3ccc(=O)[nH]c3=O)[C@H](O)[C@@H]2O)O[C@@H]1n1ccc(=O)[nH]c1=O | > 5% | inactive | 46 |  | 0.13 |  |
| O=C(O[C@@H]1[C@H](OC(=O)c2ccccc2)[C@@H](n2ccc(=O)[nH]c2=O)O[C@H]1COP(=O)(O)OP(=O)(O)OP(=O)(O)OP(=O)(O)OC[C@H]1O[C@@H](n2ccc(=O)[nH]c2=O)[C@H](OC(=O)c2ccccc2)[C@@H]1OC(=O)c1ccccc1)c1ccccc1 | inactive | inactive | 52 | inactive |  |  |
| Nc1ncnc2c1ncn2[C@@H]1O[C@H](COP(=O)(O)OP(=O)(O)OP(=O)(O)O)[C@@H](O)[C@H]1O |  |  | 63 |  |  |  |
| Nc1ccn([C@@H]2O[C@H](COP(=O)(O)OP(=O)(O)OP(=O)(O)OP(=O)(O)OC[C@@H]3O[C@H](n4ccc(=O)[nH]c4=O)[C@@H](O)[C@H]3O)[C@H]3OC(Cc4ccccc4)O[C@H]32)c(=O)n1 (some centres undefined) | inactive | inactive | 46 |  | 0.545 |  |
| Nc1ccn([C@@H]2O[C@H](COP(=O)(O)O)[C@H]3O[C@@H](Cc4ccccc4)O[C@H]32)c(=O)n1 | inactive | inactive |  | inactive |  | inactive |
| CCCCCCCC1O[C@@H]2[C@H](O1)[C@@H](COP(=O)(O)OP(=O)(O)OP(=O)(O)OP(=O)(O)OC[C@@H]1O[C@H](n3ccc(=O)[nH]c3=O)[C@H]3OC(CCCCCCC)O[C@H]31)O[C@H]2n1ccc(=O)[nH]c1=O (some centres undefined) | inactive | inactive |  |  |  |  |
| O=c1ccn([C@@H]2O[C@H](COP(=O)(O)OP(=O)(O)OP(=O)(O)OP(=O)(O)OC[C@@H]3O[C@H](n4ccc(=O)[nH]c4=O)[C@@H](O)[C@H]3O)[C@H]3OC(/C=C/c4ccccc4)O[C@H]32)c(=O)[nH]1 (stereo in doubt; 24) |  | inactive |  |  | 0.155 |  |
| O=C(Nc1ccccc1)Nc1ncnc2c1ncn2[C@@H]1O[C@H](COP(=O)(O)OP(=O)(O)O)[C@H]2O[C@@H](Cc3ccccc3)O[C@H]21 | > 5% | > 5% |  |  | 13.9 |  |
| CNc1ccccc1C(=O)O[C@H]1[C@@H](O)[C@H](n2ccc(=O)[nH]c2=O)O[C@@H]1COP(=O)(O)OP(=O)(O)OP(=O)(O)OP(=O)(O)OC[C@@H]1O[C@H](n2ccc(=O)[nH]c2=O)[C@@H](OC(=O)c2ccccc2NC)[C@H]1O | > 5% | inactive |  |  | 5.47 |  |
| O=c1ccn([C@@H]2O[C@H](COP(=O)(O)OP(=O)(O)OP(=O)(O)OP(=O)(O)OC[C@@H]3O[C@H](n4ccc(=O)[nH]c4=O)[C@H]4OC(/C=C/c5ccccc5)O[C@H]43)[C@H]3OC(/C=C/c4ccccc4)O[C@H]32)c(=O)[nH]1 (stereo in doubt; 25) | > 5% | inactive |  | inactive |  |  |
| CCCCCCCC1O[C@@H]2[C@H](O1)[C@@H](COP(=O)(O)OP(=O)(O)OP(=O)(O)OP(=O)(O)OC[C@@H]1O[C@H](n3ccc(=O)[nH]c3=O)[C@@H](O)[C@H]1O)O[C@H]2n1ccc(=O)[nH]c1=O (some centres undefined) | > 5% | inactive |  |  | 0.147 |  |
| O=C(Nc1ccc(F)cc1)Nc1ccn([C@@H]2O[C@H](COP(=O)(O)OP(=O)(O)OP(=O)(O)OP(=O)(O)OC[C@@H]3O[C@H](n4ccc(=O)[nH]c4=O)[C@@H](O)[C@H]3O)[C@@H](O)[C@H]2O)c(=O)n1 |  | > 5% |  |  | 2.42 | inactive |
| O=c1ccn([C@@H]2O[C@H](COP(=O)(O)OP(=O)(O)OP(=O)(O)OC[C@@H]3O[C@H](n4ccc(=O)[nH]c4=O)[C@H]4OC(Cc5ccccc5)O[C@H]43)[C@H]3OC(Cc4ccccc4)O[C@H]32)c(=O)[nH]1 (some centres undefined) | inactive | inactive |  | inactive |  |  |
| O=C(Nc1ccc(F)cc1)Nc1ccn([C@@H]2O[C@H](COP(=O)(O)O)[C@H]3O[C@@H](Cc4ccccc4)O[C@H]32)c(=O)n1 | inactive | inactive |  | inactive |  |  |
| Nc1ccn([C@@H]2O[C@H](COP(=O)(O)OP(=O)(O)OP(=O)(O)OP(=O)(O)OC[C@@H]3O[C@H](n4ccc(=O)[nH]c4=O)[C@@H](O)[C@H]3O)[C@@H](O)[C@H]2O)c(=O)n1 | > 5% | > 5% |  |  | 0.044 | inactive |
| O=c1ccn([C@@H]2O[C@H](COP(=O)(O)OP(=O)(O)OP(=O)(O)OP(=O)(O)OC[C@@H]3O[C@H](n4ccc(=O)[nH]c4=O)[C@@H](O)[C@H]3O)[C@@H]3OC(Cc4ccccc4)O[C@H]32)c(=O)[nH]1 (some centres undefined) | > 5% | inactive |  |  | 0.094 |  |
| O=C(Nc1ccc(F)cc1)Nc1ccn([C@@H]2O[C@H](COP(=O)(O)OP(=O)(O)OP(=O)(O)OP(=O)(O)OC[C@@H]3O[C@H](n4ccc(=O)[nH]c4=O)[C@H]4O[C@@H](Cc5ccccc5)O[C@H]43)[C@H]3O[C@@H](Cc4ccccc4)O[C@H]32)c(=O)n1 | inactive | inactive |  | inactive |  |  |
| O=C(Nc1ccc(F)cc1)Nc1ccn([C@@H]2O[C@H](COP(=O)(O)OP(=O)(O)OP(=O)(O)OP(=O)(O)OC[C@@H]3O[C@H](n4ccc(=O)[nH]c4=O)[C@H]4O[C@@H](Cc5ccccc5)O[C@H]43)[C@@H](O)[C@H]2O)c(=O)n1 |  | inactive |  | inactive |  |  |
| O=C(Nc1ccc(F)cc1)Nc1ccn([C@@H]2O[C@H](COP(=O)(O)O)C(O)C2O)c(=O)n1 (single isomer, unassigned) |  |  |  |  |  | inactive |
| O=C(Nc1ccccc1)Nc1ncnc2c1ncn2[C@@H]1O[C@H](COP(=O)(O)OP(=O)(O)OP(=O)(O)OP(=O)(O)OC[C@@H]2O[C@H](n3cnc4c(NC(=O)Nc5ccccc5)ncnc43)[C@H]3O[C@@H](Cc4ccccc4)O[C@H]32)[C@H]2O[C@@H](Cc3ccccc3)O[C@H]21 |  | inactive |  | inactive |  |  |
| O=c1ccn([C@@H]2O[C@H](COP(=O)(O)OP(=O)(O)OP(=O)(O)OP(=O)(O)OC[C@@H]3O[C@H](n4ccc(=O)[nH]c4=O)[C@@H](O)[C@H]3O)[C@H]3OC(C#Cc4ccccc4)O[C@H]32)c(=O)[nH]1 (stereo in doubt; 26) |  | inactive |  |  | 0.068 |  |
| O=c1ccn([C@@H]2O[C@H](COP(=O)(O)OP(=O)(O)OP(=O)(O)OP(=O)(O)OC[C@@H]3O[C@H](n4ccc(=O)[nH]c4=O)[C@@H](O)[C@H]3O)[C@@H]3OC(c4ccccc4)O[C@H]32)c(=O)[nH]1 (some centres undefined) | > 5% | inactive |  |  | 0.192 |  |
| Nc1ncnc2c1ncn2[C@@H]1O[C@H](COP(=O)(O)OP(=O)(O)OP(=O)(O)OP(=O)(O)OC[C@@H]2O[C@H](n3cnc4c(N)ncnc43)[C@H]3OC(Cc4ccccc4)O[C@H]32)[C@H]2OC(Cc3ccccc3)O[C@H]21 (some centres undefined) | inactive | inactive |  | > 5% |  |  |
